From ChEMBL document CHEMBL1909581, “Growth inhibition of human lung cancer cells via down-regulation of epidermal growth factor receptor signaling by yuanhuadine, a daphnane diterpene from Daphne genkwa” (J Nat Prod, 2011)
Calls of active or inactive are those of the source. The calls are words filed in the database; no cut-off is given here.

Experiments:
MRC5 = test: Antiproliferative activity against human MRC5 cells after 3 days by SRB assay; type: cell-based; details: mrc5, 72 h
Procedure, shortened: (§1)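 Cells seeded at 5 × 10^4 cells/mL and exposed to a range of concentrations for 3 days. Fixed with 10% TCA, then SRB stain read. Growth expressed as % of solvent-treated control. IC50 obtained by nonlinear regression of percent survival versus concentration.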

A549 [1] = test: Downregulation of CDK2 expression in human A549 cells at G1 phase at 5 to 100 nM after 24 to 48 hrs by Western blot analysis; type: functional, cell-based
Procedure, shortened: (§2)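 A549 cells treated with a range of concentrations for 24 or 48 h. Lysates run on 6–15% SDS-PAGE and blotted to PVDF, blocked in 5% milk/PBST. Primary antibodies overnight at 4 °C, secondary 2 h at room temperature, ECL detection. Representative of three independent experiments.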

NCI-H1993 [2] = test: Antiproliferative activity against human NCI-H1993 cells after 3 days by SRB assay; type: functional, cell-based; details: NCI-H1993, 72 h
A549 [3] = test: Cell cycle arrest in human A549 cells assessed as accumulation at G2/M phase at 20 nM after 24 hrs by propidium iodide staining-based flow cytometric analysis (reference value: 18.9 %); type: functional
A549 [4] = test: Cell cycle arrest in human A549 cells assessed as accumulation at G0/G1 phase at 20 nM after 48 hrs by propidium iodide staining-based flow cytometric analysis (reference value: 49.6 %); type: functional
NCI-H292 = test: Antiproliferative activity against human NCI-H292 cells after 3 days by SRB assay; type: functional, cell-based; details: NCI-H292, 72 h
[5] = molecular target: Hepatocyte growth factor receptor (Homo sapiens) (UniProt P08581); test: Inhibition of c-Met phosphorylation at Tyr1003 in HGF-stimulated human A549 cells pretreated at 5 to 100 nM for 2 hrs by Western blot analysis; type: cell-based
Procedure, shortened: (§3)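 A549 cells pretreated for 2 h with the compound at 5, 20 or 100 nM, then stimulated with HGF (50 ng/mL) for 10 min. c-Met and its downstream signalling proteins read by Western blot (SDS-PAGE, PVDF transfer, ECL detection).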

[6] = molecular target: Glycogen synthase kinase-3 beta (Homo sapiens) (UniProt P49841); test: Inhibition of GSK3-beta in human A549 cells after 24 hrs by Western blot analysis; type: cell-based
Procedure, shortened: (§4)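 A549 cells (RPMI 1640, 10% FBS, 37 °C, 5% CO2) exposed to the compound at various concentrations for 24 or 48 h. Lysates run on 6–15% SDS-PAGE, transferred to PVDF, probed with primary antibodies overnight at 4 °C, and detected by ECL. Blots shown are representative of three independent experiments.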

NCI-H358 = test: Antiproliferative activity against human NCI-H358 cells after 3 days by SRB assay; type: functional, cell-based; details: NCI-H358, 72 h; procedure, shortened: as §1
NCI-H1993 [7] = test: Antiproliferative activity against gefitinib resistant human NCI-H1993 cells after 3 days by SRB assay; type: functional, cell-based; details: NCI-H1993, 72 h
[8] = molecular target: Hepatocyte growth factor receptor (Homo sapiens) (UniProt P08581); test: Inhibition of c-Met-mediated p70S6K phosphorylation in HGF-stimulated human A549 cells pretreated at 5 to 100 nM by Western blot analysis; type: cell-based; procedure, shortened: as §3
T47D = test: Antiproliferative activity against human T47D cells after 3 days by SRB assay; type: functional, cell-based; details: 72 h; procedure, shortened: as §1
[9] = molecular target: Serine/threonine-protein kinase mTOR (Homo sapiens) (UniProt P42345); test: Inhibition of MTOR phosphorylation in human A549 cells at 20 nM after 24 to 48 hrs by Western blot analysis; type: cell-based; procedure, shortened: as §4
HCT-116 = test: Antiproliferative activity against human HCT116 cells after 3 days by SRB assay; type: functional, cell-based; details: HCT-116, 72 h; procedure, shortened: as §1
[10] = molecular target: Hepatocyte growth factor receptor (Homo sapiens) (UniProt P08581); test: Inhibition of c-Met-mediated 4EBP1 phosphorylation in HGF-stimulated human A549 cells pretreated at 5 to 100 nM by Western blot analysis; type: cell-based; procedure, shortened: as §3
A549 [11] = test: Cell cycle arrest in human A549 cells assessed as accumulation at Sub-G1 phase at 100 nM after 48 hrs by propidium iodide staining-based flow cytometric analysis (reference value: 0.2 %); type: functional
A549 [12] = test: Antiproliferative activity against human A549 cells assessed as reduction in colonies after treatment for 24 hrs measured after 14 days using Giemsa staining; type: functional, cell-based
Procedure, shortened: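 A549 plated at 100 cells per 35 mm dish. After 24 h, medium with compound added for 24 h, then PBS wash and 14 days' growth in drug-free medium. Colonies methanol-fixed, Giemsa-stained, counted, and expressed as % of DMSO-treated control.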

[13] = molecular target: Hepatocyte growth factor receptor (Homo sapiens) (UniProt P08581); test: Inhibition of c-Met-mediated FKHRL1 phosphorylation in HGF-stimulated human A549 cells pretreated at 5 to 100 nM by Western blot analysis; type: cell-based; procedure, shortened: as §3
A549 [14] = test: Downregulation of cyclin E expression in human A549 cells at G1 phase at 5 to 100 nM after 24 to 48 hrs by Western blot analysis; type: functional, cell-based; procedure, shortened: as §2
Mus musculus = test: Toxicity in BALB/c mouse xenografted with human A549 cells in assessed as body weight at 0.5 mg/kg, po once daily for 14 days measured for 27 days relative to control; type: organism-based; design: dose 0.5 mg/kg, route oral; details: in vivo, 648 h
Procedure, shortened: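 Female nu/nu mice were injected sc in the right flank with 3 × 10^6 A549 cells. At about 100 mm3 tumour volume, mice were randomised into groups of five. Compound was given orally at 0.2 or 0.5 mg/kg once daily for 14 days in ethanol/Tween 80/H2O (1:1:98). Body weight and overt toxicity were monitored against vehicle controls.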

A549 [15] = test: Cell cycle arrest in human A549 cells assessed as accumulation at G2/M phase at 100 nM after 48 hrs by propidium iodide staining-based flow cytometric analysis (reference value: 18.9 %); type: functional
A549 [16] = test: Cell cycle arrest in human A549 cells assessed as accumulation at S phase at 100 nM after 24 hrs by propidium iodide staining-based flow cytometric analysis (reference value: 31.6 %); type: functional
A549 [17] = test: Antiproliferative activity against human A549 cells assessed as growth inhibition incubated for 24 hrs measured 24 hrs after compound washout by SRB assay; type: functional, cell-based
Procedure, shortened: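 A549 cells exposed to a range of concentrations for 24 h, washed with PBS and kept in drug-free medium for 24 h. Compared with continuous 24 h and 48 h exposure. Viability read by SRB. Means ± SE of triplicate tests.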

SNU-638 = test: Antiproliferative activity against human SNU638 cells after 3 days by SRB assay; type: functional, cell-based; details: SNU-638, 72 h; procedure, shortened: as §1
A549 [18] = test: Downregulation of cyclin B1 expression in human A549 cells at G2/M phase at 5 to 100 nM after 24 to 48 hrs by Western blot analysis; type: functional, cell-based; procedure, shortened: as §2
A549 [19] = test: Cell cycle arrest in human A549 cells assessed as accumulation at G0/G1 phase at 5 nM after 48 hrs by propidium iodide staining-based flow cytometric analysis (reference value: 49.6 %); type: functional
[20] = molecular target: Epidermal growth factor receptor (Homo sapiens) (UniProt P00533); test: Inhibition of EGFR-mediated Akt phosphorylation in EGF-stimulated human A549 cells pretreated at 20 nM by Western blot analysis; type: cell-based
Procedure, shortened: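 A549 cells serum-starved 24 h, pretreated with 20 nM compound for 2 h, then stimulated with EGF (10 ng/mL) for 10 min. Levels of EGFR, Akt and ERK read by Western blot.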

[21] = molecular target: Hepatocyte growth factor receptor (Homo sapiens) (UniProt P08581); test: Inhibition of c-Met-mediated Akt phosphorylation in HGF-stimulated human A549 cells pretreated at 5 to 100 nM by Western blot analysis; type: cell-based; procedure, shortened: as §3

Hepatocyte growth factor receptor (Homo sapiens), sequence (P08581 whole entry): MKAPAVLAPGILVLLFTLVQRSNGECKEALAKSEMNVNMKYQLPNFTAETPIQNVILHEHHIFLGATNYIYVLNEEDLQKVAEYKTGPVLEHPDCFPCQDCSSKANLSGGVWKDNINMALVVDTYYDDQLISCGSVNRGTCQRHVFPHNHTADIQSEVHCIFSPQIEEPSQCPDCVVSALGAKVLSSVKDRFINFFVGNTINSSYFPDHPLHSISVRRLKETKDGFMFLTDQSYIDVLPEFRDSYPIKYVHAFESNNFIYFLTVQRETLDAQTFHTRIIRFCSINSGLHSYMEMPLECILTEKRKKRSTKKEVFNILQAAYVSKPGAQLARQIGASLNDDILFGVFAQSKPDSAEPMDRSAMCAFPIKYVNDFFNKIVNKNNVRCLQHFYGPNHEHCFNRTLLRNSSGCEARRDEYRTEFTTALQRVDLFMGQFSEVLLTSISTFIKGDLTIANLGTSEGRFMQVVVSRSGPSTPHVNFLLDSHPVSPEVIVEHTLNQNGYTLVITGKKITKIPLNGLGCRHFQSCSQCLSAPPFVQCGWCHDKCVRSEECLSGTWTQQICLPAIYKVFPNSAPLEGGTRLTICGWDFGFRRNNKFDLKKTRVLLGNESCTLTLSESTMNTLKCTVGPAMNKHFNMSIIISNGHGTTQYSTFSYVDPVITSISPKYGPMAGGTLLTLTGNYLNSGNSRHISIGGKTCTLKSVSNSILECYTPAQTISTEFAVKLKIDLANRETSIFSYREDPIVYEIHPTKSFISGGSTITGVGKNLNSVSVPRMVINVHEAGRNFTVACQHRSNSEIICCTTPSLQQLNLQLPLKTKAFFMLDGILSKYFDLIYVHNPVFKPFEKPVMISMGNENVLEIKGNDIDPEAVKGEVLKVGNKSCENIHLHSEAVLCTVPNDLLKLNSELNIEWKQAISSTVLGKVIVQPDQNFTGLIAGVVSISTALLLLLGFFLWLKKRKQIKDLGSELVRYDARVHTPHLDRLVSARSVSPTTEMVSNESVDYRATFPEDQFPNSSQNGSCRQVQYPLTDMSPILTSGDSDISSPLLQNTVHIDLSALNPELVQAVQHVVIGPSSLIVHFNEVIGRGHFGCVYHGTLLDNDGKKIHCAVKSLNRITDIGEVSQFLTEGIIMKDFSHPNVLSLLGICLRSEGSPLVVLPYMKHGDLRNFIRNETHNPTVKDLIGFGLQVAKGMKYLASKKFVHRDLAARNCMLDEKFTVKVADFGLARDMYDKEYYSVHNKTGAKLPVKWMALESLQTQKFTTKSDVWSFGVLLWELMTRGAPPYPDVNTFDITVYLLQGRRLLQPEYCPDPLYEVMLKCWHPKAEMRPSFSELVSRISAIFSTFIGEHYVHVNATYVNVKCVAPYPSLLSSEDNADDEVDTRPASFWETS
Epidermal growth factor receptor (Homo sapiens), sequence (P00533 whole entry): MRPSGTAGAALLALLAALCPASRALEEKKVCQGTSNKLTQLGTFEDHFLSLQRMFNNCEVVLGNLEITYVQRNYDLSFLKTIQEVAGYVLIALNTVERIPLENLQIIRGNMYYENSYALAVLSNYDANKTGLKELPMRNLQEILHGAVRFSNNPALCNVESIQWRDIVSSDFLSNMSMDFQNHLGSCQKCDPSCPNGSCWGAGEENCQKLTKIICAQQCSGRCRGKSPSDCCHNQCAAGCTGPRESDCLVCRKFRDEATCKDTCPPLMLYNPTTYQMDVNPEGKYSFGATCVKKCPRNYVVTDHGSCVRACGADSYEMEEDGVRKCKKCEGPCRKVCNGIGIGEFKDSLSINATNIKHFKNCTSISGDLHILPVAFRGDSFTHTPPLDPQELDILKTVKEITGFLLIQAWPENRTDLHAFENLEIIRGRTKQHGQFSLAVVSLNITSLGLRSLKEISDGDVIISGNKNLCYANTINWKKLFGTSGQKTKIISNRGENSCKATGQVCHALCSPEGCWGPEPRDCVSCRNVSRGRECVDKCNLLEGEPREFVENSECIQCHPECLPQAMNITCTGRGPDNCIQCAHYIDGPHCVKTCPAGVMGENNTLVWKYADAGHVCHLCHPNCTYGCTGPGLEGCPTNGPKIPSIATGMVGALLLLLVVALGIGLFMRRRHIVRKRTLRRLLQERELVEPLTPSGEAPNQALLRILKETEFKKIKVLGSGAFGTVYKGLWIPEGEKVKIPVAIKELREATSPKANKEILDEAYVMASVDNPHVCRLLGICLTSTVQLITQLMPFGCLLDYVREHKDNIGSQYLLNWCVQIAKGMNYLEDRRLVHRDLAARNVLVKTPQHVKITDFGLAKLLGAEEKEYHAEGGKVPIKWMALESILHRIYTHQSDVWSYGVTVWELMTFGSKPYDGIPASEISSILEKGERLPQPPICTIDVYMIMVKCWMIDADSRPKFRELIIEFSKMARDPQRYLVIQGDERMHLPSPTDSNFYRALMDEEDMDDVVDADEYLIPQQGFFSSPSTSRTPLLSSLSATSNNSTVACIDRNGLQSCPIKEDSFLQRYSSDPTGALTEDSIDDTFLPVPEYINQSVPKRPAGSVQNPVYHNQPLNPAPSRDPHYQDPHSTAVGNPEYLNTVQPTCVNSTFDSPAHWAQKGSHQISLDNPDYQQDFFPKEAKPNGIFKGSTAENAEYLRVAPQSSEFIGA
Glycogen synthase kinase-3 beta (Homo sapiens), sequence (P49841 whole entry, looked up): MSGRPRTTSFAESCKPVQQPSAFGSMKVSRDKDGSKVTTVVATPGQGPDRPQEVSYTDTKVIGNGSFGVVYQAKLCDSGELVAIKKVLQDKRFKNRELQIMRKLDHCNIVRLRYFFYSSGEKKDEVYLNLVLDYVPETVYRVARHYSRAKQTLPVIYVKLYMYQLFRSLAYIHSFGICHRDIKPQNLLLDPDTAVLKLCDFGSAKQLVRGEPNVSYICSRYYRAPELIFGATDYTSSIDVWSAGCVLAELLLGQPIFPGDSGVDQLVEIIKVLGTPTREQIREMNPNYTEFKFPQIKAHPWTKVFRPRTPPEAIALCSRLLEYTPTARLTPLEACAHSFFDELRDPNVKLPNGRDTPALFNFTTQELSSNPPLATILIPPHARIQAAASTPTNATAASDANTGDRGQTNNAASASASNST

## C=C(C)[C@@]12O[C@@]3(/C=C/C=C/CCCCC)O[C@@H]1[C@@H]1[C@@H]4O[C@]4(CO)[C@@H](O)[C@]4(O)C(=O)C(C)=C[C@H]4[C@@]1(O3)[C@H](C)[C@H]2OC(C)=O [YUANHUADINE]
MRC5
  growth inhibition (GI): Non-toxic
A549 [1]
  Activity: Active
NCI-H1993 [2]
  IC50: 0.0047 µM
A549 [3]
  Activity: 24.5%
A549 [4]
  Activity: 62.2%
NCI-H292
  IC50: < 1 pM
[5]
  inhibition: Active
[6]
  inhibition: Dose-dependent effect
NCI-H358
  IC50: 9.1 µM
NCI-H1993 [7]
  IC50: 0.0041 µM
[8]
  inhibition: Active
T47D
  IC50: 12.7 µM
[9]
  inhibition: Active
HCT-116
  IC50: 10.2 µM
[10]
  inhibition: Active
A549 [11]
  Activity: 0.3%
A549 [12]
  Activity: Active
[13]
  inhibition: Active
A549 [14]
  Activity: Active
Mus musculus
  Activity: Non-toxic
A549 [15]
  Activity: 26.3%
A549 [16]
  Activity: 6.7%
A549 [17]
  growth inhibition (GI): Active
SNU-638
  IC50: > 20 µM
A549 [18]
  Activity: Active
A549 [19]
  Activity: 62.2%
[20]
  inhibition: Active
[21]
  inhibition: Active
